Measurements reported in ChEMBL document CHEMBL4196009, “Novel vitexin-inspired scaffold against leukemia” (Eur J Med Chem, 2018).
The source made the active and inactive calls. No cut-off for these calls is given here.

Tests used:
KOPN-8 [1] = assay: Induction of apoptosis in human KOPN8 cells assessed as upregulation of cleaved PARP level at 0.5 uM pre-treated with NAC for 1 hr and measured after 3 hrs by Western blot analysis; format: functional, cell-based
How it was run: (§1)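 KOPN-8 cells were exposed to compound for 3 h and 24 h, with or without N-acetylcysteine added to a parallel set as antioxidant. Lysates were analysed by Western blot for cleaved PARP, Mcl-1, Ser-2-phosphorylated RNAPII CTD, cMyc, total Rb and pRb. Signals were compared against controls for dose-dependent change.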

SUP-B15 = assay: Induction of apoptosis in human SUP-B15 cells assessed as viable cells at 5 uM after 24 hrs by Annexin V-FITC/propidium iodide staining-based flow cytometry (reference value: 82.8%); format: functional; details: SUP-B15, 24 h, read-out: Activity
KOPN-8 [2] = assay: Induction of apoptosis in human KOPN8 cells assessed as viable cells at 5 uM after 24 hrs by Annexin V-FITC/propidium iodide staining-based flow cytometry (reference value: 85.2%); format: functional; details: KOPN-8, 24 h, read-out: Activity
How it was run: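 KOPN-8 cells were treated for 24 h, with a DMSO vehicle control and a staurosporine positive control. Cells were stained with FITC-Annexin V and propidium iodide and analysed by flow cytometry. Quadrant gating separated viable, early apoptotic, late apoptotic (Q2) and necrotic populations.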

KOPN-8 [3] = assay: Induction of apoptosis in human KOPN8 cells assessed as effect on Mcl-1 level at 100 uM pre-treated with NAC for 1 hr and measured after 3 hrs by Western blot analysis relative to control; format: functional; how it was run: as §1
[4] = molecular target: T1, Retinoblastoma-associated protein (Homo sapiens) (UniProt P06400); assay: Inhibition of Rb phosphorylation in human KOPN8 cells assessed as ratio of phosphorylated Rb to total Rb levels at 30 uM after 3 hrs by Western blot analysis relative to control; format: cell-based
T1 sequence (whole entry): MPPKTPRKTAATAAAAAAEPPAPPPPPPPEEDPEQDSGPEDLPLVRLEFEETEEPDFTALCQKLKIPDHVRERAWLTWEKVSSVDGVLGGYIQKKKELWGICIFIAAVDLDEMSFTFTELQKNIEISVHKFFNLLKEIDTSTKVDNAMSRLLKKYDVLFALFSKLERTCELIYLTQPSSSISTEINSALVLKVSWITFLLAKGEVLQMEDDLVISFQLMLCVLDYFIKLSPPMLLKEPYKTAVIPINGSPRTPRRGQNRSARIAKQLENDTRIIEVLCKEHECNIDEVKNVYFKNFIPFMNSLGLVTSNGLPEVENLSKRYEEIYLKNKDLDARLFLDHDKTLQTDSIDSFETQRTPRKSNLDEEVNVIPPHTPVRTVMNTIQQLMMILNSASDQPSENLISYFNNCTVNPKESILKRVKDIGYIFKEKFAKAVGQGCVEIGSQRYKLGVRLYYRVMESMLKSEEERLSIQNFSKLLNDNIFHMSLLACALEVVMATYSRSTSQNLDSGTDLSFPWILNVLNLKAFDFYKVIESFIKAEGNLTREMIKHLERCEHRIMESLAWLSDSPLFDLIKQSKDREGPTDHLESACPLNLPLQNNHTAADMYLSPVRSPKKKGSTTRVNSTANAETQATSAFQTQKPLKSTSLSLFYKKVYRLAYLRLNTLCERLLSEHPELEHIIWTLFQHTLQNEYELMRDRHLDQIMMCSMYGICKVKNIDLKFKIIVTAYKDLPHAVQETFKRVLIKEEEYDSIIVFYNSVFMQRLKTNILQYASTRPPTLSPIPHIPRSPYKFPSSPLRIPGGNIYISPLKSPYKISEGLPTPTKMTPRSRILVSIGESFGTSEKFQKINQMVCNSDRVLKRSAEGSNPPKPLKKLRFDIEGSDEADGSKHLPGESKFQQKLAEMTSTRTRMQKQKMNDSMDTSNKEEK
How it was run: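 KOPN-8 pre-B ALL cells were treated for 3 h and 24 h, with or without N-acetyl cysteine added to a parallel set of cells as an antioxidant/ROS quencher. Lysates were analysed by Western blot for phosphorylated Rb and total Rb. The same blots also probed PARP cleavage, Mcl-1, Ser-2-phosphorylated RNAPII CTD and cMyc.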

KOPN-8 [5] = assay: Induction of apoptosis in human KOPN8 cells assessed as effect on Mcl-1 level at 30 uM after 3 hrs by Western blot analysis relative to control; format: functional; how it was run: as §1
KOPN-8 [6] = assay: Induction of apoptosis in human KOPN8 cells assessed as effect on Mcl-1 level at 100 uM after 3 hrs by Western blot analysis relative to control; format: functional
How it was run: (§2)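 KOPN-8 cells were treated at 10–100 µM final, with or without N-acetylcysteine co-addition, for 3 h and 24 h. Lysates were analysed by Western blot for PARP cleavage, Mcl-1, phospho-Ser2 RNAPII CTD, c-Myc, total Rb and pRb. Levels are relative to the vehicle control.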

KOPN-8 [7] = assay: Induction of apoptosis in human KOPN8 cells assessed as effect on Mcl-1 level at 30 uM pre-treated with NAC for 1 hr and measured after 3 hrs by Western blot analysis relative to control; format: functional; how it was run: as §1
KOPN-8 [8] = assay: Effect on c-Myc expression in human KOPN8 cells at 10 uM pre-treated with NAC for 1 hr and measured after 3 hrs by Western blot analysis relative to control; format: functional
Homo sapiens [9] = species: Homo sapiens; assay: Inhibition of RNA polymerase 2 C-terminal domain phosphorylation at Ser2 residue in human KOPN8 cells at 30 uM after 3 hrs by Western blot analysis relative to control; format: cell-based; how it was run: as §1
Homo sapiens [10] = species: Homo sapiens; assay: Inhibition of RNA polymerase 2 C-terminal domain phosphorylation at Ser2 residue in human KOPN8 cells at 30 uM pre-treated with NAC for 1 hr and measured after 3 hrs by Western blot analysis relative to control; format: cell-based; how it was run: as §1
KOPN-8 [11] = assay: Induction of apoptosis in human KOPN8 cells assessed as effect on Mcl-1 level at 100 uM after 24 hrs by Western blot analysis relative to control; format: functional; how it was run: as §2
KOPN-8 [12] = assay: Effect on c-Myc expression in human KOPN8 cells after 3 to 24 hrs by Western blot analysis; format: functional, cell-based; how it was run: as §2
KOPN-8 [13] = assay: Effect on c-Myc expression in human KOPN8 cells at 100 uM pre-treated with NAC for 1 hr and measured after 3 hrs by Western blot analysis relative to control; format: functional
KOPN-8 [14] = assay: Induction of apoptosis in human KOPN8 cells assessed as effect on Mcl-1 level at 30 uM pre-treated with NAC for 1 hr and measured after 24 hrs by Western blot analysis relative to control; format: functional; how it was run: as §1
KOPN-8 [15] = assay: Cell cycle arrest in human KOPN8 cells assessed as accumulation at S phase at 10 uM after 24 hrs by propidium iodide staining-based flow cytometry (reference value: 66.56%); format: functional
How it was run: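 KOPN-8 cells treated 24 h alongside a DMSO vehicle and a staurosporine (2.0 µM) positive control. Apoptosis was scored by FITC Annexin V / propidium iodide flow cytometry with quadrant gating (early, late apoptotic). DNA content was measured by PI staining to give the percentage of cells in G0/G1, S and G2/M. Groups were compared by t-test; error bars are SD.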

Homo sapiens [16] = species: Homo sapiens; assay: Inhibition of RNA polymerase 2 C-terminal domain phosphorylation at Ser2 residue in human KOPN8 cells at 10 uM pre-treated with NAC for 1 hr and measured after 3 hrs by Western blot analysis relative to control; format: cell-based; how it was run: as §1

fold change (FC) [4] | SMILES | Activity (KOPN-8 [1]) | viability at 5 µM (SUP-B15) [%] | viability at 5 µM (KOPN-8 [2]) [%] | fold change (FC) (KOPN-8 [3]) | fold change (FC) (KOPN-8 [5]) | fold change (FC) (KOPN-8 [6]) | fold change (FC) (KOPN-8 [7]) | fold change (FC) (KOPN-8 [8]) | fold change (FC) (Homo sapiens [9]) | fold change (FC) (Homo sapiens [10]) | fold change (FC) (KOPN-8 [11]) | Activity (KOPN-8 [12]) | fold change (FC) (KOPN-8 [13]) | fold change (FC) (KOPN-8 [14]) | Activity (KOPN-8 [15]) [%] | fold change (FC) (Homo sapiens [16])
– | CN(C)C(=O)c1cc2cnc(Nc3ccc(N4CCNCC4)cn3)nc2n1C1CCCC1 [RIBOCICLIB] | inactive | 35.4 | 2.3 | – | – | – | – | – | – | – | – | – | – | – | – | –
1 | COc1ccc(-c2c(I)c(=O)c3c(OC)cc(OC)cc3n2S(=O)(=O)c2ccc(OC)cc2)cc1 | – | – | – | 0.5 | 0.6 | 0.6 | 0.8 | 0.9 | 1 | 0.9 | 0.1 | Dose-dependent effect | 0.5 | 0.7 | 25.66 | 1
